Calls of active or inactive are those of the source. No cut-off for these calls is given here.
Key:
[1] = tested on: Human betaherpesvirus 5; test: Antiviral activity against HCMV Towne infected in human HFF cells assessed as reduction in plaque formation treated with compound following viral infection and incubated for 8 to 10 days by crystal violet staining based assay; type: functional, organism-based; conditions: Human betaherpesvirus 5, strain Towne
[2] = tested on: Human betaherpesvirus 5; test: Antiviral activity against GCV-resistant HCMV Towne infected in human HFF cells assessed as reduction in plaque formation treated with compound following viral infection and incubated for 8 to 10 days by crystal violet staining based assay; type: functional, organism-based; conditions: Human betaherpesvirus 5, strain Towne
[3] = tested on: Human betaherpesvirus 5; test: Antiviral activity against HCMV TB40 infected in human HFF cells assessed as reduction in plaque formation treated with compound following viral infection and incubated for 8 to 10 days by crystal violet staining based assay; type: functional, organism-based; conditions: Human betaherpesvirus 5, TB40, HFF
[4] = tested on: HFF; test: Cytotoxicity against human HFF cells assessed as reduction in cell viability incubated for 72 hrs or 10 days by MTT assay; type: cell-based
Outline: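 MTT assay on uninfected cells exposed to compound for 72 h or 8–10 days, matching the antiviral assay durations. MTT (5 mg/mL stock in PBS) added, then 2–3 h at 37 °C. Formazan absorbance read at 560 nm.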

[5] = tested on: Human alphaherpesvirus 1; test: Antiviral activity against HSV 1 infected in African green monkey Vero cells assessed as reduction in plaque formation incubated for 36 hrs by crystal violet staining based assay; type: functional, organism-based
Outline: (§1)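 Plaque reduction in Vero cells: virus adsorbed 60 min, then compound added in a carboxymethylcellulose overlay. Plaques counted after 36 h by crystal violet staining.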

[6] = tested on: Human alphaherpesvirus 2; test: Antiviral activity against HSV 2 infected in African green monkey Vero cells assessed as reduction in plaque formation incubated for 36 hrs by crystal violet staining based assay; type: functional, organism-based; outline: as §1
[7] = tested on: Human gammaherpesvirus 4; test: Antiviral activity against EBV infected in human AKATA cells assessed as reduction in IgG-induced lytic virus replication measured at 48 hrs post-lytic induction by qRT-PCR analysis; type: functional, organism-based
[8] = Antiviral activity against Mouse Cytomegalovirus Smith (ATCC VR-1399) infected in mouse MEF cells assessed as reduction in plaque formation measured after 3 days by crystal violet staining based assay; type: functional, cell-based, Murine cytomegalovirus (strain Smith)
Outline: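 Plaque reduction with MCMV Smith in mouse embryonic fibroblasts, with compound in a carboxymethylcellulose overlay. Assay ended at 3 days and plaques counted after crystal violet staining.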

[9] = tested on: Human betaherpesvirus 5; test: Antiviral activity against pp28-luciferase expressing HCMV Towne infected in human HFF cells assessed as reduction in viral replication treated with compound at 24 hrs post viral infection at MOI of 1 PFU/cell and measured after 3 days by luciferase reporter gene assay; type: functional, organism-based; conditions: strain Towne
Outline: (§2)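 Time-of-addition in HFFs infected with HCMV Towne (MOI 1). Add-on: compound added at 0, 6, 24 or 48 hpi. Removal: compound added right after infection and washed out after 0, 6, 24 or 48 h. Luciferase read at 72 hpi.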

[10] = tested on: Human betaherpesvirus 5; test: Antiviral activity against pp28-luciferase expressing HCMV Towne infected in human HFF cells assessed as reduction in viral replication treated with compound immediately after viral infection at MOI of 1 PFU/cell followed by compound washout after 6 hrs and measured after 3 days by luciferase reporter gene assay; type: functional; conditions: for Activity: strain Towne; outline: as §2
[11] = tested on: Human betaherpesvirus 5; test: Antiviral activity against HCMV Towne infected in human HFF cells assessed as reduction in plaque formation treated with compound following viral infection at MOI of 1 PFU/cell and measured at 10 days post-infection in presence of letermovir by crystal violet staining based assay; type: functional, organism-based; conditions: Human betaherpesvirus 5, strain Towne, 240 h
[12] = tested on: Human betaherpesvirus 5; test: Antiviral activity againstpp28-luciferase expressing HCMV Towne infected in human HFF cells assessed as reduction in viral replication treated with compound following viral infection at MOI of 1 PFU/cells measured after 3 days in presence of GCV by luciferase reporter gene assay; type: functional, organism-based; conditions: Human betaherpesvirus 5, strain Towne, 72 h
Outline: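 HFFs in 96-well plates were infected with pp28-luciferase Towne HCMV, in which luciferase is driven by the UL99 late promoter, at MOI 1. A dose-response of each drug alone gave its EC₅₀. Combinations started at twice each EC₅₀ in DMEM with 4% FBS, followed by two-fold serial dilutions, and were added after infection. Luciferase was read in cell lysates at 72 hpi. The Bliss ratio is observed over expected inhibition.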

[13] = tested on: Human betaherpesvirus 5; test: Antiviral activity against pp28-luciferase harboring UL97 C607Y mutant expressing GCV-resistant HCMV Towne infected in human HFF cells assessed as reduction in viral replication at 0.5 to 3 uM treated with compound following viral infection at MOI of 0.1 PFU/cell and measured at 72 hrs post infection by luciferase reporter gene assay; type: functional, organism-based; conditions: strain Towne
Outline: (§3)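 HFFs infected with GCV-resistant pp28-luciferase Towne (MOI 0.1), then treated with a compound dilution series. Luciferase, driven by the UL99 late promoter, read in cell lysates at 72 hpi. Data are mean ± SD of triplicates from a single experiment.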

[14] = tested on: Human betaherpesvirus 5; test: Antiviral activity against HCMV TB40 infected in human HFF cells assessed as reduction in plaque formation at 0.1 to 3 uM treated with compound following viral infection at […] measured after 8 days by crystal violet staining analysis; type: functional, organism-based
Outline: (§4)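 HFFs (2 × 10⁵/well) infected with HCMV TB40 at about 100 plaques/well for 90 min. Inoculum removed, then DMEM with 0.5% CMC, 4% FBS and compound added. Incubated at 37 °C; plaques stained with crystal violet and counted at 8 dpi. Experiment repeated three times; one representative shown.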

[15] = tested on: Human betaherpesvirus 5; test: Inhibition of viral protein expression in HCMV Towne infected in human HFF cells assessed as reduction in IE2 expression at 0.1 to 10 uM treated with compound following viral infection at MOI of 1 PFU/cell measured at 72 hrs post infection by Western blot analysis; type: functional, organism-based; conditions: strain Towne
Outline: (§5)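 HFFs infected with HCMV Towne (MOI 1), then treated with compound. Lysates taken at 72 hpi, equal protein loaded on 8–10% Tris-glycine SDS-PAGE and transferred to PVDF. Primary antibodies overnight at 4 °C, HRP secondary, chemiluminescent detection; β-actin as loading control.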

[16] = tested on: Human betaherpesvirus 5; test: Inhibition of viral protein expression in HCMV Towne infected in human HFF cells assessed as reduction in UL44 expression at 0.1 to 10 uM treated with compound following viral infection at MOI of 1 PFU/cell measured at 72 hrs post infection by Western blot analysis; type: functional, organism-based; conditions: strain Towne; outline: as §5
[17] = tested on: Human betaherpesvirus 5; test: Inhibition of viral protein expression in HCMV Towne infected in human HFF cells assessed as reduction in UL84 expression at 0.1 to 10 uM treated with compound following viral infection at MOI of 1 PFU/cell measured at 72 hrs post infection by Western blot analysis; type: functional, organism-based; conditions: strain Towne; outline: as §5
[18] = tested on: Human betaherpesvirus 5; test: Inhibition of viral protein expression in HCMV Towne infected in human HFF cells assessed as reduction in pp65 expression at 0.1 to 10 uM treated with compound following viral infection at MOI of 1 PFU/cell measured at 72 hrs post infection by Western blot analysis; type: functional, organism-based; conditions: strain Towne
Outline: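 Lysates taken at 72 hpi, equal protein run on SDS-PAGE and transferred to PVDF. Immunoblot for viral proteins (IE1/2, UL84, UL44, pp65) with β-actin as loading reference, chemiluminescent detection.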

[19] = tested on: Human betaherpesvirus 5; test: Inhibition of viral protein expression in HCMV Towne infected in human HFF cells assessed as reduction in IE1 expression at 0.1 to 10 uM treated with compound following viral infection at MOI of 1 PFU/cell measured at 72 hrs post infection by Western blot analysis; type: functional, organism-based; conditions: strain Towne; outline: as §5
[20] = tested on: Human betaherpesvirus 5; test: Antiviral activity against HCMV Towne infected in human HFF cells assessed as reduction in viral DNA replication at 1.5 uM treated with compound following viral infection at MOI of 0.1 PFU/cell by US17 real time PCR analysis; type: functional, organism-based; conditions: strain Towne
Outline: (§6)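 At set time points supernatants were harvested and cells lysed for DNA. Cell-associated viral DNA and supernatant viral DNA quantified by real-time PCR targeting a 151-bp conserved US17 region.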

[21] = tested on: Human betaherpesvirus 5; test: Antiviral activity against HCMV Towne infected in human HFF cells assessed as reduction in viral DNA yields in the supernatant at 1.5 uM treated with compound following viral infection at MOI of 0.1 PFU/cell by US17 real time PCR analysis; type: functional, organism-based; conditions: strain Towne; outline: as §6
[22] = tested on: Human betaherpesvirus 5; test: Antiviral activity against HCMV Towne infected in human HFF cells assessed as reduction in viral DNA replication at 2 uM treated with compound following viral infection at MOI of 0.1 PFU/cell by US17 real time PCR analysis; type: functional, organism-based; conditions: strain Towne; outline: as §6
[23] = tested on: Human betaherpesvirus 5; test: Antiviral activity against HCMV Towne infected in human HFF cells assessed as reduction in viral DNA yields in the supernatant at 2 uM treated with compound following viral infection at MOI of 0.1 PFU/cell by US17 real time PCR analysis; type: functional, organism-based; conditions: strain Towne; outline: as §6
[24] = tested on: Human betaherpesvirus 5; test: Antiviral activity against HCMV TB40 infected in human HFF cells assessed as reduction in plaque formation at 0.75 to 10 uM treated with compound following viral infection at […] measured after 8 days by crystal violet staining analysis; type: functional, organism-based; outline: as §4
[25] = tested on: Human betaherpesvirus 5; test: Antiviral activity against pp28-luciferase harboring UL97 C607Y mutant expressing GCV-resistant HCMV Towne infected in human HFF cells assessed as reduction in viral replication at 1 to 5 uM treated with compound following viral infection at MOI of 0.1 PFU/cell and measured at 72 hrs post infection by luciferase reporter gene assay; type: functional, organism-based; conditions: strain Towne; outline: as §3
[26] = tested on: Human betaherpesvirus 5; test: Inhibition of viral protein expression in HCMV Towne infected in human HFF cells assessed as reduction in IE1 expression at 0.3 to 10 uM treated with compound following viral infection at MOI of 1 PFU/cell measured at 72 hrs post infection by Western blot analysis; type: functional, organism-based; conditions: strain Towne; outline: as §5
[27] = tested on: Human betaherpesvirus 5; test: Inhibition of viral protein expression in HCMV Towne infected in human HFF cells assessed as reduction in IE2 expression at 0.3 to 10 uM treated with compound following viral infection at MOI of 1 PFU/cell measured at 72 hrs post infection by Western blot analysis; type: functional, organism-based; conditions: strain Towne; outline: as §5
[28] = tested on: Human betaherpesvirus 5; test: Antiviral activity against HCMV Towne infected in human HFF cells assessed as reduction in viral DNA replication at 5 uM treated with compound following viral infection at MOI of 0.1 PFU/cell by US17 real time PCR analysis; type: functional, organism-based; conditions: strain Towne; outline: as §6
[29] = tested on: Human betaherpesvirus 5; test: Antiviral activity against HCMV Towne infected in human HFF cells assessed as reduction in viral DNA yields in the supernatant at 5 uM treated with compound following viral infection at MOI of 0.1 PFU/cell by US17 real time PCR analysis; type: functional, organism-based; conditions: strain Towne; outline: as §6
[30] = human gammaherpesvirus 4, 48 h, read-out: EC50

| SMILES | EC50 [1] [nM] | EC50 [2] [nM] | EC50 [3] [nM] | CC50 [4] [nM] | EC50 ([5]; vero) | EC50 ([6]; vero) | EC50 [7, 30] [nM] | EC50 ([8]; mef) | Activity [9] | Activity [10] | EC50 [11] [nM] | EC50 [12] [nM] | Activity [13] | Activity [14] | inhibition [15] | inhibition [16] | inhibition [17] | inhibition [18] | other results |
| --- | --- | --- | --- | --- | --- | --- | --- | --- | --- | --- | --- | --- | --- | --- | --- | --- | --- | --- | --- |
| Nc1c(S(=O)(=O)c2cccs2)c2nc3ccccc3nc2n1Cc1ccccc1 | 390 | 260 | 330 | > 250000 | Not Active | Not Active | > 10000 | Not Active | inactive | Active | 130 | 570 | Active | Active | Active | Active | Active | Active | inhibition [19]: Active; Activity [20]: Active; Activity [21]: Active |
| CCc1ccc(NC(=O)[C@H](Cc2c[nH]c3ccccc23)NC(=O)[C@@H]2Cc3ccccc3CN2)cc1 | 640 | 170 | 340 | 86000 | – | – | – | – | inactive | – | 140 | 550 | Active | Active | Active | Active | Active | Active | EC50 ([5]; Human alphaherpesvirus 1, Vero, 36 h, read-out: EC50): 1780 nM; EC50 ([6]; Human alphaherpesvirus 2, Vero, 36 h, read-out: EC50): 1300 nM; EC50 [7]: Not Active; EC50 ([8]; Murid betaherpesvirus 1, ATCC VR-1399, MEF, 72 h, read-out: EC50): 11700 nM; inhibition (INH) [10]: 100%; Activity [22]: Active; Activity [23]: Active |
| CCN1CCN(CCCNC(=O)c2ccc3c(c2)sc2nc(-c4ccc(OC)cc4)cn23)CC1 | 850 | 840 | 1210 | 70900 | Not Active | Not Active | 1920 | Not Active | inactive | Active | 610 | 690 | – | – | – | – | – | – | Activity [24]: Active; Activity [25]: Active; inhibition [26]: Active; inhibition [27]: Active; Activity [28]: Active; Activity [29]: Active |
